In ChEMBL document CHEMBL1777756, “Discovery of Novel Benzo[a]phenoxazine SSJ-183 as a Drug Candidate for Malaria” (ACS Med Chem Lett, 2010):
Active and inactive are the calls of the source. No cut-off for these calls is given here.

Assays:
[1] = test system: Plasmodium berghei; test: Antimalarial activity against Plasmodium berghei NK-65 infected in ICR mouse assessed as survival days at 100 mg/kg, po administered as single dose (reference value: 6 days); format: functional
Outline: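 Female ICR mice infected with P. berghei NK-65 received a single oral dose of 100 mg/kg on day 1. The compound was given as a suspension in 5% glucose/10% ethanol or in 7% Tween 80/3% ethanol. Parasitemia was read on day 4 as percent reduction relative to untreated controls, and mean survival days were recorded.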

[2] = test system: Plasmodium berghei; test: Antimalarial activity against Plasmodium berghei ANKA expressing green fluorescent protein infected in NMRI mouse assessed as survival days at 100 mg/kg, po qd administered for 3 consecutive days; format: functional
Outline: (§1)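 Female NMRI mice infected with GFP-expressing P. berghei ANKA were dosed orally once daily for three consecutive days, 3 mice per dose level, in 2 to 3 independent experiments. Parasitemia was read on day 4 post-infection, and mean survival days were recorded along with the percentage of cured animals.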

[3] = test system: Plasmodium berghei; test: Antimalarial activity against Plasmodium berghei ANKA expressing green fluorescent protein infected in NMRI mouse assessed as growth inhibition at 10 mg/kg, po qd administered for 3 consecutive days measured on day 4 post parasitic infection; format: functional; conditions: 96 h, read-out: GI
Outline: (§2)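 Oral dosing once a day for three consecutive days to female NMRI mice infected with P. berghei GFP ANKA strain. n = 3 mice per dose, data from 2–3 independent experiments. Parasitemia inhibition read on day 4 postinfection. Mean survival days and the percentage of cured animals were recorded.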

[4] = Toxicity in S9 fraction at 1000 uM by chromosomal aberration test; format: subcellular; conditions: s9, 1000 µM
Outline: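 Chromosome aberration test at 1000 μM, run both without and with S9 metabolic activation.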

[5] = test system: Leishmania donovani; test: Antiparasitic activity against Leishmania donovani; format: functional, organism-based
[6] = test system: Trypanosoma cruzi; test: Antiparasitic activity against Trypanosoma cruzi; format: functional, organism-based
[7] = Oral bioavailability in Sprague-Dawley rat; format: ADME, organism-based; conditions: in vivo
Outline: (§3)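 Male Sprague–Dawley rats received 2.8 mg/kg intravenously or 21.5 mg/kg orally, and the plasma concentration–time profile was followed. Oral bioavailability and terminal half-life after iv dosing were derived.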

[8] = Terminal-half life in iv dosed Sprague-Dawley rat; format: ADME, organism-based; conditions: in vivo, read-out: beta t1/2 (converted); outline: as §3
[9] = test system: Plasmodium berghei; test: Antimalarial activity against Plasmodium berghei ANKA infected in NMRI mouse assessed as survival days at 100 mg/kg, po administered as single dose; format: functional
Outline: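 Female NMRI mice infected with P. berghei ANKA received a single oral dose of 100 mg/kg. Three independent experiments were run with 3 mice each. Mean survival days were averaged across the experiments.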

[10] = test system: Mus musculus; test: Biodistribution in mouse eyes at 100 mg/kg, po administered as single dose; format: ADME, organism-based, Eye; parameters: dose 100 mg/kg, route oral; conditions: in vivo
Outline: (§4)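 Mice received a single oral dose of 100 mg/kg. Urine, eyes and organs were then checked by eye for the purple/blue colour of the compound formulation.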

[11] = Selectivity ratio of IC50 for Plasmodium falciparum K1 to IC50 for Trypanosoma brucei rhodesiense; format: functional
[12] = test system: Trypanosoma cruzi; test: Selectivity ratio of IC50 for Plasmodium falciparum K1 to IC50 for Trypanosoma cruzi; format: functional
[13] = test system: L6; test: Cytotoxicity against rat L6 cells; format: cell-based
Outline: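 Cytotoxicity was tested against L-6 rat myoblasts, with IC50 determined. Values are the mean of two independent assays.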

[14] = test system: Plasmodium berghei; test: Antimalarial activity against Plasmodium berghei ANKA expressing green fluorescent protein infected in NMRI mouse assessed as cure rate at 30 mg/kg, po qd administered for 3 consecutive days; format: functional; outline: as §2
[15] = test system: Plasmodium berghei; test: Antimalarial activity against Plasmodium berghei ANKA expressing green fluorescent protein infected in NMRI mouse assessed as survival days at 10 mg/kg, po qd administered for 3 consecutive days; format: functional; outline: as §1
[16] = target: D(3) dopamine receptor (Homo sapiens) (UniProt P35462); test: Inhibition of human recombinant D3 receptor at 1 uM
Outline: (§5)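 Binding assays were run against a panel of 80 receptors at 1 μM compound. Percent inhibition was read for human recombinant receptors.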

[17] = target: T1, Adenosine receptor A3 (Homo sapiens) (UniProt P0DMS8); test: Inhibition of human recombinant A3 receptor at 1 uM; outline: as §5
T1 sequence (whole entry): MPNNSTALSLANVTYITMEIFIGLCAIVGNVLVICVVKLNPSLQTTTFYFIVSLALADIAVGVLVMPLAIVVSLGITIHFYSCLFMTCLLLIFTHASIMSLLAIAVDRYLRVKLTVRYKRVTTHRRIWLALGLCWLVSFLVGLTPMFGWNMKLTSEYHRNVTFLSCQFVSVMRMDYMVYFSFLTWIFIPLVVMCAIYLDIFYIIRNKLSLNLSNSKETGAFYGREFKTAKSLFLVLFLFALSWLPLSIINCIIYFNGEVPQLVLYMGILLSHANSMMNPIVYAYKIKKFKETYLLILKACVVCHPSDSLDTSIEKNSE

[18] = test system: Plasmodium berghei; test: Antimalarial activity against Plasmodium berghei str. ANKA infected in mouse assessed as cure rate at 100 mg/kg, po administered as three daily dose; format: functional, organism-based; parameters: dose 100 mg/kg; outline: as §2
[19] = Toxicity in rat at 1000 mg/kg by micronucleus test; format: organism-based; parameters: dose 1000 mg/kg; conditions: in vivo
Outline: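 In vivo micronucleus test in rats dosed at 1000 mg/kg × 2.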

[20] = Selectivity index, ratio of IC50 for rat L6 cells to IC50 for Plasmodium falciparum K1; format: toxicity, cell-based; conditions: read-out: Ratio IC50
Outline: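 Selectivity index is IC50 against L-6 cells divided by IC50 against chloroquine/pyrimethamine-resistant P. falciparum K1. Each IC50 is the mean of two independent assays.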

[21] = Toxicity in S9 fraction at 2 uM by micronucleus test; format: subcellular; conditions: s9, 2 µM
Outline: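 In vitro micronucleus test at 2.0 μM, run both without and with S9.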

[22] = test system: Plasmodium berghei; test: Antimalarial activity against Plasmodium berghei ANKA expressing green fluorescent protein infected in NMRI mouse assessed as survival days at 30 mg/kg, po qd administered for 3 consecutive days; format: functional; outline: as §1
[23] = test system: Plasmodium berghei; test: Antimalarial activity against Plasmodium berghei ANKA expressing green fluorescent protein infected in NMRI mouse assessed as cure rate at 100 mg/kg, po qd administered for 3 consecutive days; format: functional; outline: as §2
[24] = test system: Plasmodium berghei; test: Antimalarial activity against Plasmodium berghei ANKA infected in NMRI mouse at 100 mg/kg, po administered as single dose; format: functional
Outline: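 Female NMRI mice infected with P. berghei ANKA strain were given a single oral dose of 100 mg/kg. Three independent experiments were run with n = 3 mice per experiment. Inhibition of parasitemia and mean survival days are averaged across the experiments.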

[25] = test system: Trypanosoma brucei rhodesiense; test: Antiparasitic activity against Trypanosoma brucei rhodesiense; format: functional, organism-based
[26] = test system: Plasmodium berghei; test: Antimalarial activity against Plasmodium berghei ANKA expressing green fluorescent protein infected in NMRI mouse assessed as growth inhibition at 30 mg/kg, po qd administered for 3 consecutive days measured on day 4 post parasitic infection; format: functional; conditions: 96 h, read-out: GI; outline: as §2
[27] = test system: Leishmania donovani; test: Selectivity ratio of IC50 for Plasmodium falciparum K1 to IC50 for Leishmania donovani; format: functional
[28] = test system: Mus musculus; test: Toxicity in NMRI mouse infected with Plasmodium berghei ANKA expressing green fluorescent protein assessed as lethality at 2000 mg/kg, po qd administered for 3 consecutive days; format: organism-based; parameters: dose 2000 mg/kg, route oral; conditions: in vivo
[29] = test system: Plasmodium berghei; test: Antimalarial activity against Plasmodium berghei NK-65 infected in ICR mouse assessed as inhibition of parasitemia at 100 mg/kg, po administered as single dose on day 1 measured on day 4; format: functional
Outline: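 Compound was formulated at 100 mg/kg in 5% glucose/10% ethanol or in 7% Tween 80/3% ethanol. The suspension was given as a single oral dose on day 1 to female ICR mice infected with P. berghei NK-65. Parasitemia was determined on day 4 after infection. Treated-group mean is expressed as percent difference from the control-group mean.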

[30] = test system: Blood; test: Cytotoxicity in G6PD-deficient human blood assessed as hemolysis; format: tissue-based
[31] = test system: Plasmodium falciparum; test: Antimalarial activity against chloroquine and pyrimethamine resistant Plasmodium falciparum K1; format: functional, organism-based
Outline: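 IC50 was determined in vitro against the chloroquine- and pyrimethamine-resistant P. falciparum K1 strain. Values are the mean of two independent assays.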

[32] = test system: Plasmodium berghei; test: Antimalarial activity against Plasmodium berghei ANKA expressing green fluorescent protein infected in NMRI mouse assessed as growth inhibition at 100 mg/kg, po qd administered for 3 consecutive days measured on day 4 post parasitic infection; format: functional; conditions: 96 h, read-out: GI; outline: as §2
[33] = Biodistribution in mouse urine at 100 mg/kg, po administered as single dose; format: ADME, organism-based; parameters: dose 100 mg/kg, route oral; conditions: in vivo; outline: as §4
[34] = test system: Mus musculus; test: Phototoxicity against mouse at 300 mg/kg, po; format: organism-based; parameters: dose 300 mg/kg, route oral; conditions: in vivo
Outline: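 Mice dosed orally at 300 mg/kg were assessed for phototoxicity.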

Sequence of D(3) dopamine receptor (Homo sapiens) (P35462 whole entry): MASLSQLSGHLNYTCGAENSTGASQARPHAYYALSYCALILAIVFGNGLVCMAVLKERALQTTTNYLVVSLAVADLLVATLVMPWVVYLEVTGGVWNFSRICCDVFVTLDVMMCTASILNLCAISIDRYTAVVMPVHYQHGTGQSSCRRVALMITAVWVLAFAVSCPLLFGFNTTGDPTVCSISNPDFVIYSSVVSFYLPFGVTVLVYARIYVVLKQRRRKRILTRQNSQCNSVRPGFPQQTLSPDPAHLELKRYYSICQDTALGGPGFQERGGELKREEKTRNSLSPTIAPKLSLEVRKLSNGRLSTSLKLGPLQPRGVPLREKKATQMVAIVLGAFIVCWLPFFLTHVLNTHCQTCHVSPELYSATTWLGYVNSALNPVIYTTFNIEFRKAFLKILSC

CCN(CC)c1ccc2nc3c4ccccc4/c(=N\c4ccncc4)cc-3oc2c1
MSD [1]: 14.6 days
MSD [2]: >30 days
inhibition in vivo at 10 mg/kg [3]: 26%
Activity [4]: Non-toxic
IC50 [5]: 6.5 µM
IC50 [6]: 11.3 µM
bioavailability [7]: 30%
half-life [8]: 5.5 h
MSD [9]: 16 days
Drug uptake [10]: Not Active
Ratio IC50 [11]: > 1000
Ratio IC50 [12]: > 1000
IC50 [13]: 55.7 µM
Activity [14]: 78%
MSD [15]: 4 days
inhibition [16]: 80%
inhibition [17]: 80%
Activity [18]: Active
Activity [19]: Non-toxic
selectivity ratio [20]: 7330
Activity [21]: Non-toxic
MSD [22]: 27.2 days
Activity [23]: 100%
inhibition in vivo at 100 mg/kg [24]: 99%
IC50 [25]: 36 µM
inhibition in vivo at 30 mg/kg [26]: 99%
Ratio IC50 [27]: > 1000
Activity [28]: Non-toxic
inhibition in vivo at 100 mg/kg [29]: > 99.9%
Activity [30]: Non-toxic
IC50 [31]: 0.0076 µM
inhibition in vivo at 100 mg/kg [32]: > 99.9%
Drug uptake [33]: Not Active
Activity [34]: Non-toxic
